Laboratory results: PMC9989235 (Iranian Journal of Medical Sciences, 2023)

Tests used:
[1] = DPPH radical scavenging assay; conditions: mean±SD
Method in brief: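 Test compound in methanol at 50, 75 and 100 was added to 0.005% (w/v) DPPH in methanol. Incubation was 45 min at room temperature, with absorbance read at 517 nm against a blank. Inhibition (%) = [(controlA − sampleA)/[…]]×100, where the control held all reagents except the test compound. Triplicate runs; IC50 taken from a fitted line to the plot.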

[2] = test system: Giardia intestinalis; assay: In vitro bioassay of antigiardial activity; assay type: cell-based; conditions: Giardia duodenalis, read-out: Antigiardial activity, IC50, Giardia intestinalis
[3] = test system: selected bacteria strains; assay: Disc diffusion method, overall statements on the selected bacteria strains; assay type: cell-based; conditions: selected Gram-positive and Gram-negative strains, inhibition zones
Method in brief: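 Clinical isolates from Kirkuk Hospital were cultured on agar in Petri dishes. Test compound was dissolved in DMSO at 60 µg/mL, with DMSO alone tested alongside. Plates were incubated 24 h at 37 °C, pH 7.4±0.2. Inhibition-zone diameter around the disc was scored: − none; + 10–15 mm; ++ 15–20 mm; +++ ≥20 mm.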

Structure (SMILES)	DPPH radical scavenging, inhibition at 50 µg/mL ([1]; compound concentration 50 µg/mL, 45 min, 517 nm) [%]	DPPH radical scavenging, inhibition at 75 µg/mL ([1]; compound concentration 75 µg/mL, 45 min, 517 nm) [%]	DPPH radical scavenging, inhibition at 100 µg/mL ([1]; compound concentration 100 µg/mL, 45 min, 517 nm) [%]	IC50 [2] [µM]	antibacterial activity (in words) [3]	DPPH radical scavenging, IC50 ([1]; fitted line to a plot, triplicate)
O=C1O[C@H]([C@@H](O)CO)C(O)=C1O [Ascorbic acid]	78.01±0.75	81.01±0.85	84.21±0.41	–	–	–
Cc1ncc([N+](=O)[O-])n1CCO [Metronidazole]	–	–	–	3.71 ± 0.27	no antibacterial activity	ns (No scavenging activity)
